ChEMBL document CHEMBL3421563, “Potent Irreversible Inhibitors of LasR Quorum Sensing in Pseudomonas aeruginosa” (ACS Med Chem Lett, 2015)
Calls of active or inactive are those of the source. The rule behind the calls is not given here.

Assays:
[1] = Antagonist activity at Pseudomonas aeruginosa LasR expressed in Escherichia coli BL21 DE3 after 4 to 6 hrs by GFP reporter gene assay
Procedure, shortened: (§1)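 GFP-based LasR antagonist bioassay. IC50 is the mean of triplicate runs, range as 95% confidence interval. Percent inhibition of GFP is measured at 100 μM relative to Br-HSL positive control, which is set at 100% inhibition.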

[2] = biological target: T1, Transcriptional activator protein LasR (Pseudomonas aeruginosa (strain ATCC 15692 / PAO1 / 1C / PRS 101 / LMG12228)) (UniProt P25084); assay: Antagonist activity at Pseudomonas aeruginosa LasR expressed in Escherichia coli BL21 DE3 at 100 uM after 4 to 6 hrs by GFP reporter gene assay relative to Br-HSL; procedure, shortened: as §1
T1 sequence (whole entry): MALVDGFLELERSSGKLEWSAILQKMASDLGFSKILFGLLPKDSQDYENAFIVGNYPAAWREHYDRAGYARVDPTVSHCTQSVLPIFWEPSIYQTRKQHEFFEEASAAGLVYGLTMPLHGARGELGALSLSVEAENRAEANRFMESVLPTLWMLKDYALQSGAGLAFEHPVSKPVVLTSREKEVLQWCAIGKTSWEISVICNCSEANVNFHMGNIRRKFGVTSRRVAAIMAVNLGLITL

[3] = biological target: T1, Transcriptional activator protein LasR (Pseudomonas aeruginosa (strain ATCC 15692 / PAO1 / 1C / PRS 101 / LMG12228)); assay: Antagonist activity at LasR in Pseudomonas aeruginosa PAO1 assessed as decrease in pyocyanin level in cell-free supernatants after 12 hrs
Procedure, shortened: (§2)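 Cell-free supernatants from PAO1 or PA14 cultures. Pyocyanin is read directly as absorbance at 695 nm, in triplicate. Cell density is read at A600 in parallel.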

[4] = biological target: T1, Transcriptional activator protein LasR (Pseudomonas aeruginosa (strain ATCC 15692 / PAO1 / 1C / PRS 101 / LMG12228)); assay: Irreversible antagonist activity at Pseudomonas aeruginosa LasR expressed in Escherichia coli BL21 DE3 at 10 to 100 uM after 4 to 6 hrs by GFP reporter gene assay in presence of LasR agonist 3-oxo-C12HSL
Procedure, shortened: (§3)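 Competition format of the GFP LasR bioassay: antagonist held at a fixed concentration while a dose-response curve of native agonist 3-oxo-C12 HSL is run; the maximal activation and the curve are compared.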

[5] = biological target: T1, Transcriptional activator protein LasR (Pseudomonas aeruginosa (strain ATCC 15692 / PAO1 / 1C / PRS 101 / LMG12228)); assay: Antagonist activity at LasR in Pseudomonas aeruginosa PA14 assessed as decrease in pyocyanin level in cell-free supernatants after 12 hrs; procedure, shortened: as §2
[6] = biological target: T1, Transcriptional activator protein LasR (Pseudomonas aeruginosa (strain ATCC 15692 / PAO1 / 1C / PRS 101 / LMG12228)); assay: Antagonist activity at LasR in Pseudomonas aeruginosa PAO1 assessed as decrease in pyocyanin level in extracted and acidified cell-free supernatants after 12 hrs
Procedure, shortened: (§4)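 Cell-free culture supernatants undergo a pyocyanin-selective extraction and acidification, then absorbance is read at 520 nm.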

[7] = biological target: T1, Transcriptional activator protein LasR (Pseudomonas aeruginosa (strain ATCC 15692 / PAO1 / 1C / PRS 101 / LMG12228)); assay: Antagonist activity at LasR in Pseudomonas aeruginosa PA14 assessed as decrease in pyocyanin level in extracted and acidified cell-free supernatants after 12 hrs; procedure, shortened: as §4
[8] = system: Pseudomonas aeruginosa; assay: Effect on growth of Pseudomonas aeruginosa PAO1 at 12.5 to 25 uM; type: organism-based; settings: in vivo
Procedure, shortened: (§5)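 Growth of PAO1 and PA14 in the pyocyanin cultures is followed by cell density at A600.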

[9] = system: Pseudomonas aeruginosa; assay: Effect on growth of Pseudomonas aeruginosa PA14 at 12.5 to 25 uM; procedure, shortened: as §5
[10] = biological target: T1, Transcriptional activator protein LasR (Pseudomonas aeruginosa (strain ATCC 15692 / PAO1 / 1C / PRS 101 / LMG12228)); assay: Antagonist activity at LasR in Pseudomonas aeruginosa PA14 assessed as inhibition of static biofilm formation after 48 hrs by crystal violet staining
Procedure, shortened: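 Static PA14 cultures; 48 h biofilms quantified by crystal violet staining, absorbance at 550 nm.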

[11] = biological target: T1, Transcriptional activator protein LasR (Pseudomonas aeruginosa (strain ATCC 15692 / PAO1 / 1C / PRS 101 / LMG12228)); assay: Antagonist activity at LasR in Pseudomonas aeruginosa PA14 assessed as inhibition of static biofilm thickness grown in rich media after 36 hrs by SYTO-9 nucleic acid staining-based confocal microscopic analysis
Procedure, shortened: (§6)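 PA14 biofilms grown 36 h in Luria broth, stained with SYTO-9 and imaged by confocal fluorescence microscopy. Biomass and thickness are computed from the images. Images are taken in duplicate and imaging is repeated three times.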

[12] = biological target: T1, Transcriptional activator protein LasR (Pseudomonas aeruginosa (strain ATCC 15692 / PAO1 / 1C / PRS 101 / LMG12228)); assay: Antagonist activity at LasR in Pseudomonas aeruginosa PA14 assessed as inhibition of overall static biofilm biomass grown in rich media after 36 hrs SYTO-9 nucleic acid staining-based confocal microscopic analysis; procedure, shortened: as §6
[13] = biological target: T1, Transcriptional activator protein LasR (Pseudomonas aeruginosa (strain ATCC 15692 / PAO1 / 1C / PRS 101 / LMG12228)); assay: Antagonist activity at LasR in Pseudomonas aeruginosa PA14 assessed as inhibition of static biofilm biomass grown in rich media at 12.5 to 25 uM after 36 hrs SYTO-9 nucleic acid staining-based confocal microscopic analysis
[14] = biological target: T1, Transcriptional activator protein LasR (Pseudomonas aeruginosa (strain ATCC 15692 / PAO1 / 1C / PRS 101 / LMG12228)); assay: Antagonist activity at LasR in Pseudomonas aeruginosa PA14 assessed as inhibition of static biofilm thickness grown in rich media at 12.5 to 25 uM after 36 hrs SYTO-9 nucleic acid staining-based confocal microscopic analysis
[15] = biological target: T1, Transcriptional activator protein LasR (Pseudomonas aeruginosa (strain ATCC 15692 / PAO1 / 1C / PRS 101 / LMG12228)); assay: Antagonist activity at LasR in Pseudomonas aeruginosa PA14 assessed as inhibition of overall static biofilm morphology grown in rich media at 12.5 to 25 uM after 36 hrs SYTO-9 nucleic acid staining-based confocal microscopic analysis
[16] = system: Pseudomonas aeruginosa; assay: Effect on growth of Pseudomonas aeruginosa up to 200 uM; type: organism-based; settings: in vivo
Procedure, shortened: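 Bacterial growth is monitored by OD600 at concentrations up to 200 μM.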

[17] = biological target: T2, Transcriptional activator protein LasR (Pseudomonas aeruginosa (strain ATCC 15692 / PAO1 / 1C / PRS 101 / LMG12228), UniProt P25084); assay: Agonist activity at Pseudomonas aeruginosa LasR
T2 sequence (P25084 whole entry): T1 sequence (whole entry)

[18] = biological target: T1, Transcriptional activator protein LasR (Pseudomonas aeruginosa (strain ATCC 15692 / PAO1 / 1C / PRS 101 / LMG12228)); assay: Non-competitive antagonist activity at Pseudomonas aeruginosa LasR expressed in Escherichia coli BL21 DE3 at 40 to 80 uM after 4 to 6 hrs by GFP reporter gene assay in presence of LasR agonist 3-oxo-C12HSL; procedure, shortened: as §3
[19] = biological target: T2, Transcriptional activator protein LasR; assay: Agonist activity at Pseudomonas aeruginosa LasR expressed in Escherichia coli BL21 DE3 after 4 to 6 hrs by GFP reporter gene assay
[20] = biological target: T1, Transcriptional activator protein LasR (Pseudomonas aeruginosa (strain ATCC 15692 / PAO1 / 1C / PRS 101 / LMG12228)); assay: Irreversible antagonist activity at Pseudomonas aeruginosa LasR expressed in Escherichia coli BL21 DE3 at 10 to 50 uM after 4 to 6 hrs by GFP reporter gene assay in presence of LasR agonist 3-oxo-C12HSL; procedure, shortened: as §3

SMILES | IC50 [1] [µM] | inhibition [2] [%] | also measured
O=C(Cc1cc(Br)cc(Br)c1OC(=O)CN1C(=O)C=CC1=O)Nc1ccccc1[N+](=O)[O-] | 86.8 | 56 | 
O=C(Cc1cc(Br)cc(Br)c1OC(=O)CCCN=C=S)Nc1ccccc1[N+](=O)[O-] | 148 | 69 | Activity [16]: Non-toxic
O=C(CCl)NCCC(=O)Oc1c(Br)cc(Br)cc1CC(=O)Nc1ccccc1[N+](=O)[O-] | 99.5 | 79 | 
O=C(Oc1c(Br)cc(Br)cc1CNC(=O)c1ccccc1[N+](=O)[O-])c1ccccc1Cl |  |  | EC50 [17]: 0.028 µM
O=C(Cc1cc(Br)cc(Br)c1OCCCCN=C=S)Nc1ccccc1[N+](=O)[O-] | 145 | 61 | Activity [16]: Non-toxic; inhibition [18]: Active
O=C(CCCN1C(=O)CCC1=O)Oc1c(Br)cc(Br)cc1CNC(=O)c1ccccc1[N+](=O)[O-] | > 100 |  | EC50 [19]: 0.119 µM
O=C(Cc1cc(Br)cc(Br)c1OC(=O)CCN1C(=O)CCC1=O)Nc1ccccc1[N+](=O)[O-] | > 100 |  | EC50 [19]: 0.0036 µM
O=C(Cc1cc(Br)cc(Br)c1OCCCN=C=S)Nc1ccccc1[N+](=O)[O-] | > 200 | 55 | Activity [16]: Non-toxic
O=C(CCCN=C=S)Oc1c(Br)cc(Br)cc1CNC(=O)c1ccccc1[N+](=O)[O-] | > 200 | 26 | Activity [16]: Non-toxic

More lines, main results first:

IC50 [1] [µM] | inhibition [2] [%] | SMILES | also measured
1.5 | 101 | O=C(CCCN1C(=O)C=CC1=O)Oc1c(Br)cc(Br)cc1CNC(=O)c1ccccc1[N+](=O)[O-] | inhibition [3]: Dose-dependent effect; inhibition [4]: Active; inhibition [5]: Dose-dependent effect; inhibition [6]: Dose-dependent effect; inhibition [7]: Dose-dependent effect; Activity [8]: Non-toxic; Activity [9]: Non-toxic; inhibition [10]: Dose-dependent effect; inhibition [11]: Dose-dependent effect; inhibition [12]: Dose-dependent effect; inhibition [13]: Active; inhibition [14]: Active; inhibition [15]: Active
16.4 |  | O=C(Cc1ccc(Br)cc1)N[C@H]1CCOC1=O | 
78.1 | 30 | O=C(Cc1cc(Br)cc(Br)c1OC(=O)CCCN1C(=O)C=CC1=O)Nc1ccccc1[N+](=O)[O-] | 
73.8 | 91 | O=C(CCl)NCC(=O)Oc1c(Br)cc(Br)cc1CC(=O)Nc1ccccc1[N+](=O)[O-] | 
51.9 | 32 | O=C(CCN1C(=O)C=CC1=O)Oc1c(Br)cc(Br)cc1CNC(=O)c1ccccc1[N+](=O)[O-] | 
3.6 | 98 | O=C(Cc1cc(Br)cc(Br)c1OC(=O)CCN1C(=O)C=CC1=O)Nc1ccccc1[N+](=O)[O-] | inhibition [20]: Active
